Test results from ChEMBL document CHEMBL3352673, “Novel inhibitors of the high-affinity L-proline transporter as potential therapeutic agents for the treatment of cognitive disorders” (Bioorg Med Chem Lett, 2014).
Active and inactive are the calls of the source. The calls are words filed in the database; no cut-off is given here.

How the values were obtained:
[1] = target: T1, Sodium-dependent proline transporter (Homo sapiens, UniProt Q99884); test: Inhibition of human high-affinity L-proline transporter expressed in COS1 cells by [3H]proline uptake assay; assay type: cell-based, COS-1
T1 sequence (Q99884 whole entry): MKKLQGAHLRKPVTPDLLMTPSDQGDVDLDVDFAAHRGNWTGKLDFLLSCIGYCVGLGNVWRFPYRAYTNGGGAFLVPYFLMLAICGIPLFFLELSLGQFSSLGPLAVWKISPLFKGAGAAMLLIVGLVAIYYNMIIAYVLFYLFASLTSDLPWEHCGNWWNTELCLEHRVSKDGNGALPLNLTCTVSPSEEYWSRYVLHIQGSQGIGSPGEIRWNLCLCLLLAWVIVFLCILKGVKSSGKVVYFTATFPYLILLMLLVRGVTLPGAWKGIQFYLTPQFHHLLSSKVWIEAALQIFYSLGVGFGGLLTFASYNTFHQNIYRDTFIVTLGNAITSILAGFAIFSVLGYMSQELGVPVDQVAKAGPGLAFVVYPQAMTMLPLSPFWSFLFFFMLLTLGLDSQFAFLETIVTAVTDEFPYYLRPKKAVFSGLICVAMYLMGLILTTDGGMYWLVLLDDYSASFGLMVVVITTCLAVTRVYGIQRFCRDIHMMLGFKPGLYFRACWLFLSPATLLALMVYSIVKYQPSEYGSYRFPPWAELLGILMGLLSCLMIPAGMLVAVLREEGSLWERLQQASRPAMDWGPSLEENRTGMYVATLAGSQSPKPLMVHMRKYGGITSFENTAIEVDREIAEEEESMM

[2] = Stability in mouse liver S9 fraction assessed as remaining parent compound level after 30 mins; assay type: ADME, subcellular; conditions: read-out: Stability
Summary of the method: (§1)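 Compound incubated 30 min with S9 fraction of mouse liver homogenate; parent compound remaining measured.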

[3] = target: T2, Sodium-dependent dopamine transporter (Homo sapiens, UniProt Q01959); test: Inhibition of DAT (unknown origin)
T2 sequence (Q01959 whole entry): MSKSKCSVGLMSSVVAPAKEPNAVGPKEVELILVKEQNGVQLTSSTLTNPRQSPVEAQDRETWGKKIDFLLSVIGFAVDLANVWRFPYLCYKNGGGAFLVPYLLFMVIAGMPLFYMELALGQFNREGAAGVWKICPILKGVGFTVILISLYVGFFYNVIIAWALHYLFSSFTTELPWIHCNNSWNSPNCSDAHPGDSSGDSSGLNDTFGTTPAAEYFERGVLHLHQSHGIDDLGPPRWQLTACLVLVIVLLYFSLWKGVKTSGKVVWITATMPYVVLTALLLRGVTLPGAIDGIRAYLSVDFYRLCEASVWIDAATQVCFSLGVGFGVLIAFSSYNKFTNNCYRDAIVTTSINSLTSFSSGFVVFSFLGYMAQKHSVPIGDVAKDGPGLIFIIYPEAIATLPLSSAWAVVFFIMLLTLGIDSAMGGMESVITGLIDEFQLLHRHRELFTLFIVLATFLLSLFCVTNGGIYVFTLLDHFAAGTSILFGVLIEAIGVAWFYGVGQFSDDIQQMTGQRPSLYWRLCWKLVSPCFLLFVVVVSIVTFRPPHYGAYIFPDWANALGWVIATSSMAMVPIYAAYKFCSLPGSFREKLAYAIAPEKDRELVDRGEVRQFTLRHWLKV

[4] = Inhibition of GlyT (unknown origin); design: species or system Homo sapiens
hERG (KCNH2) = hERG (KCNH2) (Homo sapiens, UniProt Q12809); test: Inhibition of human ERG at 10 uM
Sequence of hERG (KCNH2) (Q12809 whole entry): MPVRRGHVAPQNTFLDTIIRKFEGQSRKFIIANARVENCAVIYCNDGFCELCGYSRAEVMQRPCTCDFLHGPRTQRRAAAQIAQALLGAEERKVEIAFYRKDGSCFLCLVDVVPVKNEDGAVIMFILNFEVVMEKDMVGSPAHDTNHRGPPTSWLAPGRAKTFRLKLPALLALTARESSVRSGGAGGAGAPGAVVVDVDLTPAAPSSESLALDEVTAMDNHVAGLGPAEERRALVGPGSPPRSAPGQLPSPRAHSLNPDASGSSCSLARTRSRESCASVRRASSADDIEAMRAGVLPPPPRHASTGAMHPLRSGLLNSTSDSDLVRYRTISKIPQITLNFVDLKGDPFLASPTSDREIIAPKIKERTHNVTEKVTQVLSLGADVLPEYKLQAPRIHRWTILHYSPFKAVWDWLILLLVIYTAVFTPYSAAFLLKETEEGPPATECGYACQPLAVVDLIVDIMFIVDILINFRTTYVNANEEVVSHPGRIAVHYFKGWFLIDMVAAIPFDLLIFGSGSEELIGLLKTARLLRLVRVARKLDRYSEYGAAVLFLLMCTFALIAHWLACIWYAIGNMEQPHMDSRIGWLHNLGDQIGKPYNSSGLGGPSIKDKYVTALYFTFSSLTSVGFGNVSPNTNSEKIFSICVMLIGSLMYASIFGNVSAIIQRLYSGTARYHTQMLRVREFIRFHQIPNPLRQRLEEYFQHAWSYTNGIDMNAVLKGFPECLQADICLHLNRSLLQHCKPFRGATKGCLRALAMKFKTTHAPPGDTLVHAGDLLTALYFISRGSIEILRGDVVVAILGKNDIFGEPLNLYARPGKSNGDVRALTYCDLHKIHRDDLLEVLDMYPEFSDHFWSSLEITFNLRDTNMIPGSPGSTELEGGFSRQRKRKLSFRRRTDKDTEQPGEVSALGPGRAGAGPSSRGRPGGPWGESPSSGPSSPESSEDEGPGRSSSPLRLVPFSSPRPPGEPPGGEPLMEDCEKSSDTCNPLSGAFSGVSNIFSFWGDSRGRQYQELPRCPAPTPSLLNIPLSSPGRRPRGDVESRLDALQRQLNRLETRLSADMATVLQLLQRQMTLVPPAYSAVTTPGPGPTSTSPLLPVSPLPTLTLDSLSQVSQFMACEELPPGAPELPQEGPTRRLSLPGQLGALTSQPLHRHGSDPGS

Mus musculus [5] = test: Toxicity in mouse assessed as induction of lethargy at 1 mg/kg, iv; assay type: organism-based; design: dose 1 mg/kg, route intravenous; conditions: in vivo
Summary of the method: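 Mice dosed IV at 1 mpk and observed for lethargy.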

[6] = Protein binding in plasma (unknown origin) by equilibrium dialysis assay; assay type: ADME, cell-free; conditions: read-out: PPB (converted)
Summary of the method: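 Plasma protein binding measured by equilibrium dialysis.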

[7] = Stability in mouse liver homogenates assessed as remaining parent compound level after 30 mins; assay type: ADME, tissue-based; conditions: liver homogenate, read-out: Stability; summary of the method: as §1
[8] = target: T2, Sodium-dependent dopamine transporter; test: Inhibition of DAT (unknown origin) at 10 uM
Mus musculus [9] = test: Toxicity in albino C57BL/6 mouse at 100 mg/kg, po; assay type: organism-based; design: dose 100 mg/kg, route oral; conditions: in vivo
[10] = Tmax in albino C57BL/6 mouse at 100 mg/kg, po; assay type: ADME, organism-based; design: dose 100 mg/kg, route oral; conditions: in vivo
Summary of the method: (§2)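 Single oral administration at 100 mpk to C57BL/6 albino mice; plasma exposure parameters (Tmax, Cmax, AUC) derived.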

[11] = Cmax in albino C57BL/6 mouse at 100 mg/kg, po; assay type: ADME, organism-based; design: dose 100 mg/kg, route oral; conditions: in vivo; summary of the method: as §2
[12] = AUC (0 to infinity) in albino C57BL/6 mouse at 100 mg/kg, po; assay type: ADME, organism-based; design: time infinity, dose 100 mg/kg, route oral; conditions: plasma; summary of the method: as §2
[13] = Drug level in albino C57BL/6 mouse brain at 100 mg/kg, po after 6 hrs; assay type: ADME, organism-based; design: dose 100 mg/kg, route oral; conditions: read-out: Drug uptake
[14] = Ratio of drug level in brain to plasma in albino C57BL/6 mouse at 100 mg/kg, po after 6 hrs; assay type: ADME, organism-based; design: dose 100 mg/kg, route oral; conditions: read-out: BPR
Mus musculus [15] = test: Toxicity in albino C57BL/6 mouse assessed as effect on open field trial parameters at 100 mg/kg, po; assay type: organism-based; design: dose 100 mg/kg, route oral; conditions: in vivo
Mus musculus [16] = test: Induction of cognitive improvement in albino C57BL/6 mouse trace conditioning model assessed as improvement in response to conditioned stimulus at 100 mg/kg, po; assay type: functional, organism-based; design: dose 100 mg/kg
Summary of the method: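 C57 mice (n = 13) given 100 mpk PO alongside a vehicle control group; fear conditioning with context freezing portion scored as response to conditioned stimulus; statistical comparison with vehicle by P value.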

Compound	IC50 [1] [nM]	other results
O=C(c1ccc(-c2ccccc2)cc1)N1CCN(c2nccs2)CC1	146	
O=C(c1ccc(NCc2ccccc2)cc1)N1CCN(c2ncccn2)CC1	870	fraction unbound [6]: 0.05; remaining at 0.5 h [7]: 63%
O=C(c1ccc(Oc2ccccc2)cc1)N1CCN(c2ncccn2)CC1	1950	
O=C(c1ccc(-c2cccc(Cl)c2)cc1)N1CC2CC1CN2c1ncccn1 (stereo not given)	1340	
CC1CN(C(=O)c2ccc(-c3ccccc3)cc2)CCN1c1ncccn1 (stereo not given)	477	
O=C(c1ccc(OCc2ccccc2)cc1)N1CCN(c2ncccn2)CC1	270	remaining at 0.5 h [7]: 45%
CCc1ccc(-c2ccc(C(=O)N3CCN(c4ncccn4)CC3)cc2)cc1	77	
O=C(c1ccccc1-c1ccccc1)N1CCN(c2ncccn2)CC1	6010	
Cc1ccccc1-c1ccc(C(=O)N2CCN(c3ncccn3)CC2)cc1	653	
COc1ccc(-c2ccc(C(=O)N3CCN(c4ncccn4)CC3)cc2)cc1	230	
O=C(c1ccc(-c2cccc(Cl)c2)cc1)N1CCCN(c2ncccn2)CC1	89	
O=C(c1ccc(-c2ccc(Cl)s2)cc1)N1CCN(c2ncccn2)CC1	150	
CC(C)(C)C1CN(c2ncccn2)CCN1C(=O)c1ccc(-c2cccc(Cl)c2)cc1 (stereo not given)	700	
O=C(O)C1CN(c2ncccn2)CCN1C(=O)c1ccc(-c2cccc(Cl)c2)cc1 (stereo not given)	128	
O=C(c1ccc(-c2cccc(OC(F)(F)F)c2)cc1)N1CCN(c2ncccn2)CC1	73	
O=C(c1ccc(-c2ccccc2)cc1)N1CCN(c2cnccn2)CC1	1300	
O=C(c1ccc(-c2cccc(Cl)c2)cc1)N1CCN(c2ncccn2)CC1CO (stereo not given)	76	
O=C(c1ccc(-c2ccccc2)cc1)N1CCN(c2cccnn2)CC1	5000	
O=C(c1ccc(-c2ccccc2)cc1)N1CCN(c2ccccn2)CC1	160	remaining at 0.5 h [2]: 53%
O=C(c1ccc(-c2ccccc2)cc1)N1CCN(c2ccccc2)CC1	1480	
O=C(c1cccc(-c2ccccc2)c1)N1CCN(c2ncccn2)CC1	1880	
O=C(c1ccc(-c2ccccc2C(F)(F)F)cc1)N1CCN(c2ncccn2)CC1	1260	
Cc1ccnc(N2CCN(C(=O)c3ccc(-c4ccccc4)cc3)CC2)n1	270	
N#Cc1cccc(-c2ccc(C(=O)N3CCN(c4ncccn4)CC3)cc2)c1	190	
O=C(c1ccc(C2CCCCC2)cc1)N1CCN(c2ncccn2)CC1	7010	
O=C(c1ccc(-c2ccccc2)cc1)N1CCN(c2nccc(C(F)(F)F)n2)CC1	2180	
N#Cc1ccc(-c2ccc(C(=O)N3CCN(c4ncccn4)CC3)cc2)cc1	190	
O=C(c1ccc(-c2ccccc2)cc1)N1CCN(c2ncccn2)CC1	280	

More lines, main results first:

IC50 [1] [nM]	Compound	other results
34	Cc1csc(-c2ccc(C(=O)N3CCN(c4ncccn4)CC3)cc2)c1	
57	C[C@@H]1CN(c2ncccn2)CCN1C(=O)c1ccc(-c2ccc(Cl)cc2)cc1	
18	O=C(c1ccc(-c2cccc(Cl)c2)cc1)N1C2CCC1CN(c1ncccn1)C2	remaining at 0.5 h [2]: 70%; IC50 [3]: 6100 nM; IC50 [4]: > 10000 nM; inhibition at 10 µM (hERG (KCNH2)): 59%; Activity (Mus musculus [5]): Toxic
52	O=C(c1ccc(-c2ccc(Cl)cc2)cc1)N1CCN(c2ncccn2)CC1	fraction unbound [6]: 0.022
53	CC1(C)CN(c2ncccn2)CCN1C(=O)c1ccc(-c2cccc(Cl)c2)cc1	
24	CC1CN(c2ncccn2)CC(C)N1C(=O)c1ccc(-c2cccc(Cl)c2)cc1 (stereo not given)	
34	Cc1ccc(-c2ccc(C(=O)N3CCN(c4ncccn4)CC3)cc2)cc1	
71	O=C(c1ccc(-c2cccc(C(F)(F)F)c2)cc1)N1CCN(c2ncccn2)CC1	
21	C[C@H]1CN(c2ncccn2)CCN1C(=O)c1ccc(-c2ccc(Cl)cc2)cc1	
61	Cc1ccc(-c2ccc(C(=O)N3CCN(c4ncccn4)CC3)cc2)s1	
36	O=C(c1ccc(-c2cccc(Cl)c2)cc1)N1CCN(c2ncccn2)CC1	remaining at 0.5 h [2]: 90%; IC50 [3]: 3400 nM; IC50 [4]: > 10000 nM; fraction unbound [6]: 0.008
36	O=C(c1ccc(-c2cccc(Cl)c2)cc1)N1CC2CN(c3ncccn3)CC2C1 (stereo not given)	
27	O=C(c1ccc(-c2cccc(Cl)c2)cc1)N1CC2CCC(C1)N2c1ncccn1	remaining at 0.5 h [2]: 75%; inhibition [8]: inactive; Activity (Mus musculus [9]): Non-toxic; Tmax [10]: 22.8 min; Cmax [11]: 4500 ng/mL; AUC(0-inf) [12]: 24000 ng·h/mL; concentration at 6 h [13]: 2260 ng/mL; Kp at 6 h [14]: 1.7; Activity (Mus musculus [15]): Non-toxic; Activity (Mus musculus [16]): inactive
